Measurements published in ChEMBL document CHEMBL2021838, “Solvent effect on copper-catalyzed azide-alkyne cycloaddition (CuAAC): synthesis of novel triazolyl substituted quinolines as potential anticancer agents” (Bioorg Med Chem Lett, 2012).
pIC50: −log10 of the molar value.

Legend:
[1] = system: K562; assay: Antiproliferative activity against human K562 cells assessed as cell growth inhibition at 10 uM after 24 hrs by MTT assay; format: functional; conditions: K562, 24 h, read-out: GI
Procedure, shortened: (§1)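 MTT viability assay. Cells seeded at 5 × 10³ per well and cultured with or without compound for 24 h. MTT (5 mg/ml in PBS) was then added in fresh medium and incubated 2 h at 37 °C, followed by DMSO and 1 min agitation. Absorbance was read at 570 nm. Percent inhibition of proliferation was calculated relative to the untreated control. Dose-response used […].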

[2] = system: K562; assay: Antiproliferative activity against human K562 cells assessed as cell growth inhibition at 1 uM after 24 hrs by MTT assay; format: functional; conditions: K562, 24 h, read-out: GI; procedure, shortened: as §1
[3] = system: MDA-MB-231; assay: Antiproliferative activity against human MDA-MB-231 cells assessed as cell growth inhibition at 10 uM after 24 hrs by MTT assay; format: functional; conditions: MDA-MB-231, 24 h, read-out: GI; procedure, shortened: as §1
[4] = system: MDA-MB-231; assay: Antiproliferative activity against human MDA-MB-231 cells assessed as cell growth inhibition at 1 uM after 24 hrs by MTT assay; format: functional; conditions: MDA-MB-231, 24 h, read-out: GI; procedure, shortened: as §1
[5] = system: K562; assay: Antiproliferative activity against human K562 cells assessed as cell growth inhibition at 0.5 uM after 24 hrs by MTT assay; format: functional; conditions: K562, 24 h, read-out: GI; procedure, shortened: as §1
[6] = system: K562; assay: Antiproliferative activity against human K562 cells assessed as cell growth inhibition at 0.1 uM after 24 hrs by MTT assay; format: functional; conditions: K562, 24 h, read-out: GI; procedure, shortened: as §1
[7] = system: K562; assay: Antiproliferative activity against human K562 cells assessed as cell growth inhibition at 0.01 uM after 24 hrs by MTT assay; format: functional; conditions: K562, 24 h, read-out: GI; procedure, shortened: as §1
[8] = system: K562; assay: Antiproliferative activity against human K562 cells assessed as cell growth inhibition after 24 hrs by MTT assay; format: functional, cell-based; conditions: K562, 24 h; procedure, shortened: as §1
[9] = system: MDA-MB-231; assay: Antiproliferative activity against human MDA-MB-231 cells assessed as cell growth inhibition at 0.5 uM after 24 hrs by MTT assay; format: functional; conditions: MDA-MB-231, 24 h, read-out: GI; procedure, shortened: as §1
[10] = system: MDA-MB-231; assay: Antiproliferative activity against human MDA-MB-231 cells assessed as cell growth inhibition at 0.1 uM after 24 hrs by MTT assay; format: functional; conditions: MDA-MB-231, 24 h, read-out: GI; procedure, shortened: as §1
[11] = system: MDA-MB-231; assay: Antiproliferative activity against human MDA-MB-231 cells assessed as cell growth inhibition at 0.01 uM after 24 hrs by MTT assay; format: functional; conditions: MDA-MB-231, 24 h, read-out: GI; procedure, shortened: as §1
[12] = system: MDA-MB-231; assay: Antiproliferative activity against human MDA-MB-231 cells assessed as cell growth inhibition after 24 hrs by MTT assay; format: functional, cell-based; conditions: MDA-MB-231, 24 h; procedure, shortened: as §1

Row | Structure (SMILES) | inhibition of growth at 10 µM [1] | inhibition of growth at 1 µM [2] | inhibition of growth at 10 µM [3] | inhibition of growth at 1 µM [4] | other results
1 | c1ccc(-c2cn(-c3cc4nnnn4c4ccccc34)nn2)cc1 | 29.9% | 20.6% | 56% | 52.5% | –
2 | Cc1ccc(-c2cn(-c3cc4nnnn4c4ccccc34)nn2)cc1 | 44.1% | 20.6% | 54% | 47.7% | –
3 | c1ccc(CCc2cn(-c3cc4nnnn4c4ccccc34)nn2)cc1 | 38.1% | 26.7% | 60.8% | 50.5% | –
4 | OCc1cn(-c2cc3nnnn3c3ccccc23)nn1 | 36.9% | 21.8% | 46.8% | 45.8% | –
5 | OCCCc1cn(-c2cc3nnnn3c3ccccc23)nn1 | 52.4% | 47.1% | 46.1% | 42% | inhibition of growth at 0.5 µM [5]: 30%; inhibition of growth at 0.1 µM [6]: 22%; inhibition of growth at 0.01 µM [7]: 9%; pIC50 [8]: 5.34
6 | ClCCCc1cn(-c2cc3nnnn3c3ccccc23)nn1 | 35.2% | 19.9% | 70.1% | 60.2% | inhibition of growth at 0.5 µM [9]: 46%; inhibition of growth at 0.1 µM [10]: 24%; inhibition of growth at 0.01 µM [11]: 11%; pIC50 [12]: 6.10
7 | CCCCc1cn(-c2cc3nnnn3c3ccccc23)nn1 | 34.1% | 28.2% | 57.1% | 55.3% | –
8 | CCCCCCc1cn(-c2cc3nnnn3c3ccccc23)nn1 | 37.4% | 19.1% | 53.4% | 49.7% | –
9 | CCCCCc1cn(-c2cc(-n3cc(CCCCC)nn3)c3ccccc3n2)nn1 | < 30% | – | < 30% | – | –
10 | ClCCCc1cn(-c2cc(-n3cc(CCCCl)nn3)c3ccccc3n2)nn1 | < 30% | – | < 30% | – | –
11 | CCCCc1cn(-c2cc(-n3cc(CCCC)nn3)c3ccccc3n2)nn1 | < 30% | – | < 30% | – | –
12 | CCCCCCc1cn(-c2cc(-n3cc(CCCCCC)nn3)c3ccccc3n2)nn1 | < 30% | – | < 30% | – | –
